In the library only some 2.6% were active in any assay of this set; here they are far more common.
PG9 Ab binder = small molecules binding HIV-1 gp120 antibody PG9; inhibition, % at 6.7 µM; TR-FRET gp120-PG9 antibody binding; 360,000 tested, 0.43% active; in the data active = inhibition above about 8.5%
Rev-erbA mod = modulators of human Rev-erb alpha DNA binding; P20393; Rev-erbα–FITC-DNA binding, fluorescence polarization, 90 min; activity, % at 10 µM; 370,000 tested, 0.79% active; AID 1259318;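 active = activity above about 14%, limit read from the data; passing the limit was not always enough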
NR2E3 ag-1 = activates human NR2E3 receptor | inhibition of corepressor binding, % at 3.98 µM | Q9Y5X4 | AID 602229 | 360,000 tested, 0.35% active | CHO-S Gal4-NCOR/VP16-NR2E3 two-hybrid, luciferase;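 active = inhibition above the mean of all tested compounds plus 3 SD, cut at about 70% in these data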;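 note: higher means lower luciferase signal from less NR2E3 corepressor binding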
Target sequence (Q9Y5X4 whole entry, looked up, the tested form may be a part): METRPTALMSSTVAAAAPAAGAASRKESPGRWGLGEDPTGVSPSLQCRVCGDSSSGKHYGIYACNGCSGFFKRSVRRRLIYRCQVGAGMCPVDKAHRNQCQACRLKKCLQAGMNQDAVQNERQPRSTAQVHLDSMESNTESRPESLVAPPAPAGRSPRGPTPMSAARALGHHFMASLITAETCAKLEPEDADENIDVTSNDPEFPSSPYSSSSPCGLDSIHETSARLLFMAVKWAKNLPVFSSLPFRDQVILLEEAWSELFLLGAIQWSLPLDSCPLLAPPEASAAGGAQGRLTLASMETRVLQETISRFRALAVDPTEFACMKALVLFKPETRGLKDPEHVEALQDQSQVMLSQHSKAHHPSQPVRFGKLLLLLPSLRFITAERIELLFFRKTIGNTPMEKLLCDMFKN
rCAG binder = r(CAG) repeat RNA binding. TO-PRO-1 dye displacement fluorescence. inhibition, % at 3 µM. 370,000 tested, 1.3% active. AID 651821;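 active = inhibition above the plate cutoff, the mean of all test compounds on that plate plus 3 SD, cut at about 35% in these data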;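 note: higher means more dye released from RNA so lower well fluorescence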
NR2E3 ag-2 = NR2E3 (human) agonism. Q9Y5X4. GST-NR2E3/biotin-RetCOR TR-FRET, 1536-well. inhibition of corepressor binding, % at 4.78 µM. 320,000 tested, 0.12% active;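 active = percent inhibition above the cutoff of mean plus 3 SD of all tested compounds, set per screening campaign, cut at about 20% in these data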
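system = GST-tagged NR2E3 plus biotinylated RetCOR corepressor | input = 1.35 nM GST-NR2E3 | also added = 7 nM biotin-RetCOR | schedule = 5 h incubation at 4 °C | measured by = TR-FRET with europium anti-GST and streptavidin-D2, 340 nm excitation | read-out = percent loss of FRET ratio relative to control wells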
Rev-erbA confirm = confirmation of modulators of human Rev-erb alpha DNA binding | 3,000 tested, 61% active | shares compounds with Rev-erbA mod | activation, % at 25 µM | Rev-erb alpha FITC-DNA binding, fluorescence polarization, 90 min | AID 1259319;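 active = activation at or above a set limit, or at least 3 SD above the negative control mean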
RORg counter = RORgamma DNA-binding activity, dose-response counter-screen. shares compounds with Rev-erbA mod. purified RORgamma protein-FITC-DNA binding, fluorescence polarization. IC50, µM. 910 tested, 8% active. AID 1259320;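 active = Compounds whose fitted half-maximal concentration for disrupting protein-DNA binding is below 10 micromolar; the record names Rev-erb in its text, so the target is in doubt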
Numbers stand for hits; i = inactive; nt = no result shown.

SMILES	PG9 Ab binder	Rev-erbA mod	NR2E3 ag-1	rCAG binder	NR2E3 ag-2	Rev-erbA confirm	others
CCCNC(=O)C[C@H]1CC[C@H]2[C@@H](COc3ccc(NC(=O)Nc4ccc(C#N)cc4)cc3C(=O)N2C)O1	nt	35.6	nt	i	nt	18.8
Cc1cc(Nc2cccc(Br)c2)cc(=O)n1-c1cccc(Br)c1	i	i	nt	i	nt	nt
COc1ccc(Cn2c3ccc(OC)cc3c3nc4ccccc4nc32)cc1	i	25.4	i	i	i	22.7
Cc1nc(SCC(=O)NC2CCCC2)c2oc3ccccc3c2n1	i	35	i	i	nt	652	RORg counter=i
CCc1nc2ccc(C(=O)N3CCN(S(=O)(=O)CC)CC3)cn2c1N(CC)Cc1cccc(Br)c1	i	i	i	i	nt	nt
COc1cc2c(C)nc3c(c(C)nn3-c3ccccc3)c2cc1OC	i	21	i	i	i	i
COc1cc(NC(=O)CCc2nnc3ccc(N4CCN(c5cccc(OC)c5)CC4)nn23)cc(OC)c1	i	29.0	i	i	i	i
Cn1c(SCC(=O)Nc2cccc(Br)c2)nnc1-c1cc2ccccc2o1	i	41.8	i	i	i	60.2
Cc1nn(C)c(C)c1/C=N/NC(=O)C(C)(C)Oc1ccc(Cl)cc1	nt	i	i	nt	i	nt
Cn1cc(C2N3CC4(C)CN2CC(C)(C3)C4=O)c2ccccc21 (stereo not given)	i	17.2	i	i	i	18.3
O=C(N[C@H](C(=O)N1CCC[C@H]1C(=O)NC1CCCC1)C1CCCCC1)c1nccs1	i	i	nt	i	nt	nt
O=C(CSc1nc2ccccc2nc1N1CCCCC1)N1CCN(C(c2ccccc2)c2ccc(Cl)cc2)CC1 (stereo not given)	nt	19	nt	i	nt	21
CN(C)c1ccc(N=Nc2ccccc2C(=O)OCC(=O)N2CCCC2)cc1	i	36	i	i	i	40	RORg counter=1.2
Cc1ccc2c(C(=O)CSc3ccccc3)c(C)[nH]c2c1	i	30	i	i	i	28
Cc1ccc(OCC(=O)NNC(=O)C2CCN(c3nc(C)cc(C)n3)CC2)cc1	i	22.8	i	i	i	i
O=C(N[C@@H]1CCCc2c1cnn2-c1ccc(F)cc1F)c1ccccn1	nt	i	nt	nt	nt	nt
Nc1ccc2cc3ccc(N)cc3nc2c1	nt	28	nt	i	nt	27	RORg counter=i
CC(C)N(C[C@@H]1CSCCS(=O)(=O)N1)C1CCCCC1	i	i	nt	i	nt	nt
Cc1sc2nc(SCC(=O)NCCO)n(-c3ccccc3)c(=O)c2c1C	i	i	i	i	i	nt
O=C(c1[nH]c(C(F)(F)F)nc1-c1ccccc1)N1CCN(c2ccncc2)CC1	i	i	i	i	nt	nt
CCOC(=O)c1sc(NC(=S)NC(=O)c2cccc(OC)c2)nc1C	i	93.7	i	i	i	37.7	RORg counter=i
O=C(Nc1ccc(F)cc1)Nc1nnc(-c2ccncc2)s1	i	i	i	i	i	nt
O=C(c1cccs1)N1CCN(c2ccc([N+](=O)[O-])cc2F)CC1	i	i	i	i	i	nt
CC(=O)Oc1c(/C=C(\C#N)C(N)=O)[nH]c2ccccc12	i	55	i	i	nt	66	RORg counter=i
CSCCCNC(=O)Cn1nc(Cc2ccncc2)c2ccccc2c1=O	nt	i	nt	i	nt	nt
SMILES	PG9 Ab binder	Rev-erbA mod	NR2E3 ag-1	rCAG binder	NR2E3 ag-2	Rev-erbA confirm	others
CC(C)[C@H](NC(=O)c1ccc(Cl)c(Cl)c1)C(=O)N1CCC[C@H]1C(=O)NCc1ccccc1	i	i	nt	i	nt	nt
Cc1cc2c(cc(C(=O)OC(C)C(=O)NCc3ccccc3)n2C)o1 (stereo not given)	i	26	i	i	nt	18
O=C1c2cccc3cccc(c23)C(=O)N1OS(=O)(=O)c1ccc(Cl)cc1	i	22	i	i	i	i
O=C1/C(=C/c2ccc(O)c([N+](=O)[O-])c2)SC(=S)N1Cc1ccccc1	i	30	i	i	i	i
CSc1cccc(NC(=O)CCCNC(=O)c2ccc(Cl)cc2)c1	i	i	i	i	i	nt
Cn1c2c(c(=O)[nH]c1=O)C(c1ccc(O)cc1)C1=C(N2)c2ccccc2C1=O (stereo not given)	i	i	i	i	i	nt
Cc1cc(C(F)(F)F)n(-c2nc(C(=O)Nc3cccnc3)cs2)n1	i	i	i	i	i	nt
Cc1ccc(-c2nnc(N3CCN(C(=O)CN4C(=O)c5ccccc5C4=O)CC3)c3ccccc23)cc1	i	25.1	i	i	i	i
COc1ccc2nc(SCC(=O)Nc3ccc(S(=O)(=O)N4CCCC4)cc3)c(C#N)cc2c1	i	109	i	i	i	74	RORg counter=i
COC(CNC(=O)c1ccc2nc(-c3cccs3)c(-c3cccs3)nc2c1)OC	i	27	i	i	i	i
Cn1c2ccccc2c(=O)c2c(=O)n(C3CCCCCC3)c(C3CCCCC3)nc21	i	161	i	i	nt	79
COc1ccc(NC(=O)CSc2nc(C)c3c(c2C#N)CCCC3)cc1	i	i	i	i	i	nt
O=c1ccc2c(-c3ccccc3)c3ccc(O)cc3oc-2c1	i	102	i	i	i	99	RORg counter=i
CC(C)OC(=O)CSc1nc(N)c(C#N)c(-c2cccs2)c1C#N	i	i	i	i	i	nt
CCOCCCNC(=O)c1cc(-c2ccc(Br)s2)nc2ccccc12	i	21	i	i	i	i
COc1ccc(C2=Nc3ccccc3N(C(=O)c3ccc4c(c3)OCO4)C2C(=O)Nc2c(C)cccc2C)cc1 (stereo not given)	i	i	nt	i	nt	nt
COc1cc(OC)cc(C(=O)NC(C(=O)NNC(=O)CN(C)S(=O)(=O)c2ccc(C)cc2)C(C)C)c1 (stereo not given)	i	i	i	i	nt	nt
C[C@@H]1COc2cccc(NCCCN3CCOCC3)c2S(=O)(=O)N1	i	i	nt	i	nt	nt
CCN(CC)S(=O)(=O)c1ccc(Cl)c(C(=O)NNC(=O)c2csc(N3CCOCC3)n2)c1	i	i	i	i	nt	nt
CCc1ccc2nc(NC(=O)C3CCN(c4ncnc5sc(C)c(C)c45)CC3)sc2c1	i	20.5	i	i	i	19.4
O=C(CSc1ccc(-c2ccncc2)nn1)c1ccc(Cl)cc1	i	i	i	i	i	nt
COc1ccc2nc(-c3ccccc3)cc(C(=O)OCC(=O)NC3CC3)c2c1	i	18	i	i	nt	i
COc1cccc(NC(=O)Nc2nnc(Cc3ccc(F)cc3)s2)c1	i	i	i	i	i	nt
Cc1cccc(NC(=O)c2ccc3c(Cl)c4c(nc3c2)CCCC4)n1	i	23.8	i	i	i	i
COC(=O)c1ccc2nc(-c3cccc(Cl)c3)c(Cc3ccccc3OC)n2c1	i	i	i	i	nt	nt
CC1=C(C(=O)N2CCCCCC2)CC(CC(=O)NCCN2CCOCC2)C(=O)N1CCCN1CCCC1=O (stereo not given)	i	i	i	i	nt	nt
Cc1nnc(NC(=O)c2ccc(S(=O)(=O)N(C)Cc3ccccc3)cc2)o1	nt	nt	i	nt	i	nt
